# In ChEMBL document CHEMBL1155155, “Single-dose pharmacokinetics of intravenous itraconazole and hydroxypropyl-beta-cyclodextrin in infants, children, and adolescents” (Antimicrob Agents Chemother, 2007):
# Assays:
# [1] = tested on: Homo sapiens; assay: Cmax in human at risk for fungal infection assessed as hydroxyitraconazole level at 2.5 mg/kg, iv in 0.1 g/kg hydroxypropyl-beta-cyclodextrin administered as single dose; format: ADME, organism-based; set-up: dose 2.5 mg/kg, route intravenous; conditions: in vivo
# Outline: (§1)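 Single constant-rate IV infusion over 1 h. Heparinised venous plasma was drawn predose and at 1–120 h (>2 yr) or 1–96 h (<2 yr, randomised to the itraconazole/metabolite arm), then stored at –20°C. Analysis used borate-buffered liquid-liquid extraction with internal standard, C18 HPLC and UV detection at 263 nm, linear 5–5,000 ng/ml. Individual Cmax was read by visual inspection, noncompartmental.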
# [2] = Clearance in children of >6-12 yrs age at risk for fungal infection at 2.5 mg/kg, iv in 0.1 g/kg hydroxypropyl-beta-cyclodextrin administered as single dose; format: ADME, organism-based; set-up: dose 2.5 mg/kg, route intravenous; conditions: human, in vivo
# Outline: (§2)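 Single 1-h IV infusion. Plasma sampled from the contralateral limb predose and at 1–120 h (>2 y) or 1–96 h (<2 y). Itraconazole was extracted with internal standard and quantified by C18 HPLC with UV 263 nm detection, linear range 2–2,000 ng/ml. Noncompartmental analysis: Cmax by inspection, AUC0-24 by trapezoidal rule, AUC extrapolated via λz, CL and Vz from AUC0-∞.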
# [3] = AUC (0 to 24 hrs) in adolescents of >12-16 yrs age at risk for fungal infection at 2.5 mg/kg, iv in 0.1 g/kg hydroxypropyl-beta-cyclodextrin administered as single dose; format: ADME, organism-based; set-up: time < 24 hr, dose 2.5 mg/kg, route intravenous; conditions: human, plasma; outline: as §2
# [4] = tested on: Homo sapiens; assay: Tmax in children of >2-6 yrs age at risk for fungal infection assessed as hydroxyitraconazole level at 2.5 mg/kg, iv in 0.1 g/kg hydroxypropyl-beta-cyclodextrin administered as single dose; format: ADME, organism-based; set-up: dose 2.5 mg/kg, route intravenous; conditions: in vivo
# Outline: (§3)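 Single 1-h constant-rate IV infusion. Venous plasma sampled predose and to 120 h (>2 y) or 96 h (<2 y), then stored at –20°C. Hydroxyitraconazole was measured by borate/isoamylalcohol-heptane extraction, HCl back-extraction, C18 HPLC and UV 263 nm, with a linear range of 5–5,000 ng/ml. Noncompartmental analysis: Cmax and tmax by inspection, AUC0-24 by trapezoidal rule.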
# [5] = Cmax in infants of 0.6-2 yrs age at risk for fungal infection at 2.5 mg/kg, iv in 0.1 g/kg hydroxypropyl-beta-cyclodextrin administered as single dose; format: ADME, organism-based; set-up: dose 2.5 mg/kg, route intravenous; conditions: human, in vivo; outline: as §2
# [6] = Clearance in human at risk for fungal infection at 2.5 mg/kg, iv in 0.1 g/kg hydroxypropyl-beta-cyclodextrin administered as single dose; format: ADME, organism-based; set-up: dose 2.5 mg/kg, route intravenous; conditions: in vivo; outline: as §2
# [7] = Cmax in adolescents of >12-16 yrs age at risk for fungal infection at 2.5 mg/kg, iv in 0.1 g/kg hydroxypropyl-beta-cyclodextrin administered as single dose; format: ADME, organism-based; set-up: dose 2.5 mg/kg, route intravenous; conditions: human, in vivo; outline: as §2
# [8] = tested on: Homo sapiens; assay: Cmax in infants of 0.6-2 yrs age at risk for fungal infection assessed as hydroxyitraconazole level at 2.5 mg/kg, iv in 0.1 g/kg hydroxypropyl-beta-cyclodextrin administered as single dose; format: ADME, organism-based; set-up: dose 2.5 mg/kg, route intravenous; conditions: in vivo; outline: as §1
# [9] = tested on: Homo sapiens; assay: Half life in infants of 0.6-2 yrs age at risk for fungal infection assessed as hydroxyitraconazole level at 2.5 mg/kg, iv in 0.1 g/kg hydroxypropyl-beta-cyclodextrin administered as single dose; format: ADME, organism-based; set-up: dose 2.5 mg/kg, route intravenous; conditions: in vivo; outline: as §3
# [10] = tested on: Homo sapiens; assay: AUC (0 to 24 hrs) in infants of 0.6-2 yrs age at risk for fungal infection assessed as hydroxyitraconazole level at 2.5 mg/kg, iv in 0.1 g/kg hydroxypropyl-beta-cyclodextrin administered as single dose; format: ADME, organism-based, Plasma; set-up: time < 24 hr, dose 2.5 mg/kg, route intravenous; conditions: in vivo; outline: as §3
# [11] = Half life in children of >6-12 yrs age at risk for fungal infection at 2.5 mg/kg, iv in 0.1 g/kg hydroxypropyl-beta-cyclodextrin administered as single dose; format: ADME, organism-based; set-up: dose 2.5 mg/kg, route intravenous; conditions: human, in vivo; outline: as §2
# [12] = tested on: Homo sapiens; assay: Half life in children of >2-6 yrs age at risk for fungal infection assessed as hydroxyitraconazole level at 2.5 mg/kg, iv in 0.1 g/kg hydroxypropyl-beta-cyclodextrin administered as single dose; format: ADME, organism-based; set-up: dose 2.5 mg/kg, route intravenous; conditions: in vivo; outline: as §3
# [13] = Apparent volume of distribution in children of >2-6 yrs age at risk for fungal infection at 2.5 mg/kg, iv in 0.1 g/kg hydroxypropyl-beta-cyclodextrin administered as single dose; format: ADME, organism-based; set-up: dose 2.5 mg/kg, route intravenous; conditions: human, in vivo; outline: as §2
# [14] = Half life in adolescents of >12-16 yrs age at risk for fungal infection at 2.5 mg/kg, iv in 0.1 g/kg hydroxypropyl-beta-cyclodextrin administered as single dose; format: ADME, organism-based; set-up: dose 2.5 mg/kg, route intravenous; conditions: human, in vivo; outline: as §2
# [15] = Half life in human at risk for fungal infection at 2.5 mg/kg, iv in 0.1 g/kg hydroxypropyl-beta-cyclodextrin administered as single dose; format: ADME, organism-based; set-up: dose 2.5 mg/kg, route intravenous; conditions: in vivo; outline: as §2
# [16] = Cmax in human at risk for fungal infection at 2.5 mg/kg, iv in 0.1 g/kg hydroxypropyl-beta-cyclodextrin administered as single dose; format: ADME, organism-based; set-up: dose 2.5 mg/kg, route intravenous; conditions: in vivo; outline: as §2
# [17] = Half life in children of >2-6 yrs age at risk for fungal infection at 2.5 mg/kg, iv in 0.1 g/kg hydroxypropyl-beta-cyclodextrin administered as single dose; format: ADME, organism-based; set-up: dose 2.5 mg/kg, route intravenous; conditions: human, in vivo; outline: as §2
# [18] = AUC (0 to 24 hrs) in human at risk for fungal infection at 2.5 mg/kg, iv in 0.1 g/kg hydroxypropyl-beta-cyclodextrin administered as single dose; format: ADME, organism-based; set-up: time < 24 hr, dose 2.5 mg/kg, route intravenous; conditions: plasma; outline: as §2
# [19] = Clearance in adolescents of >12-16 yrs age at risk for fungal infection at 2.5 mg/kg, iv in 0.1 g/kg hydroxypropyl-beta-cyclodextrin administered as single dose; format: ADME, organism-based; set-up: dose 2.5 mg/kg, route intravenous; conditions: human, in vivo; outline: as §2
# [20] = Cmax in children of >6-12 yrs age at risk for fungal infection at 2.5 mg/kg, iv in 0.1 g/kg hydroxypropyl-beta-cyclodextrin administered as single dose; format: ADME, organism-based; set-up: dose 2.5 mg/kg, route intravenous; conditions: human, in vivo; outline: as §2
# [21] = Apparent volume of distribution in infants of 0.6-2 yrs age at risk for fungal infection at 2.5 mg/kg, iv in 0.1 g/kg hydroxypropyl-beta-cyclodextrin administered as single dose; format: ADME, organism-based; set-up: dose 2.5 mg/kg, route intravenous; conditions: human, in vivo; outline: as §2
# [22] = tested on: Homo sapiens; assay: Tmax in infants of 0.6-2 yrs age at risk for fungal infection assessed as hydroxyitraconazole level at 2.5 mg/kg, iv in 0.1 g/kg hydroxypropyl-beta-cyclodextrin administered as single dose; format: ADME, organism-based; set-up: dose 2.5 mg/kg, route intravenous; conditions: in vivo; outline: as §3
smiles,measurement,setting,value
CCC(C)n1ncn(-c2ccc(N3CCN(c4ccc(OCC5COC(Cn6cncn6)(c6ccc(Cl)cc6Cl)O5)cc4)CC3)cc2)c1=O (configuration not stated) [ITRACONAZOLE],Cmax,[1],293 ng/mL
same,clearance,[2],10.3 mL/min/kg
same,AUC(0-t) at 24 h,[3],2670 ng·h/mL
same,Tmax,[4],2.9 h
same,Cmax,[5],827 ng/mL
same,clearance,[6],11.7 mL/min/kg
same,Cmax,[7],806 ng/mL
same,Cmax,[8],265 ng/mL
same,t1/2,[9],16.6 h
same,AUC,[10],4155 ng·h/mL
same,half-life,[11],17.2 h
same,t1/2,[12],12.7 h
same,Vd,[13],8.3 L/kg
same,half-life,[14],29 h
same,half-life,[15],20.2 h
same,Cmax,[16],1020 ng/mL
same,half-life,[17],14 h
same,AUC(0-t) at 24 h,[18],4920 ng·h/mL
same,clearance,[19],12.9 mL/min/kg
same,Cmax,[20],785 ng/mL
same,Vd,[21],23.6 L/kg
same,Tmax,[22],4 h
